In ChEMBL document CHEMBL1127787, “1,2,3-Triazole-[2',5'-bis-O-(tert-butyldimethylsilyl)-beta-D- ribofuranosyl]-3'-spiro-5"-(4"-amino-1",2"-oxathiole 2",2"-dioxide) (TSAO) analogues: synthesis and anti-HIV-1 activity” (J Med Chem, 1994):

Experiments:
CCRF-CEM [1] = test: Tested for the inhibitory activity of virus induced giant cell formation in HIV-1 infected CEM cells; assay type: functional, cell-based; conditions: Homo sapiens
CCRF-CEM [2] = test: Tested for the inhibitory activity of virus induced giant cell formation in HIV-2 infected CEM cells; assay type: functional, cell-based; conditions: Homo sapiens
MT4 [3] = test: Tested for the inhibitory activity of HIV-1 infected MT-4 cells; assay type: functional, cell-based; conditions: Homo sapiens
Outline: (§1)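 MT-4 cells (5 × 10^5/mL) grown in RPMI-1640 with 10% FCS, 2 mM L-glutamine and 0.075% NaHCO3. Infected with HIV-1 or HIV-2 at 100 CCID50/mL and mixed with compound dilutions (100 to 0.006 µg/mL). After 5 days viable cells were counted by trypan blue staining. EC50 is the concentration that reduces viable-cell loss in infected cultures by 50%.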

MT4 [4] = test: Tested for the inhibitory activity of HIV-2 infected MT-4 cells; assay type: functional, cell-based; conditions: Homo sapiens; outline: as §1
MT4 [5] = test: Tested for the cytotoxic concentration required to reduce the number of viable mock infected MT-4 cells; assay type: functional; conditions: Homo sapiens
Outline: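 Mock-infected MT-4 cells (5 × 10^5/mL) in RPMI-1640 with 10% FCS were exposed to compound dilutions (100 to 0.006 µg/mL). Viable cells were counted by trypan blue at day 5; about 150-200 cells were counted in controls. CC50 is the concentration that reduces viable cell number by 50%.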

MT4 [6] = test: Tested for the ratio between CC50 (MT-4) to EC50 (MT-4); assay type: functional, Homo sapiens

| Structure (SMILES) | EC50 (CCRF-CEM [1]) | EC50 (CCRF-CEM [2]) | EC50 (MT4 [3]) | EC50 (MT4 [4]) | CC50 (MT4 [5]) | Ratio (MT4 [6]) |
| --- | --- | --- | --- | --- | --- | --- |
| Cc1ccnc2c1NC(=O)c1cccnc1N2C1CC1 [NEVIRAPINE] | 0.11 µM | > 80 µM | 0.12 µM | > 80 µM | > 80 µM | >625 |
| CC(=O)c1cn([C@@H]2O[C@H](CO[Si](C)(C)C(C)(C)C)[C@@]3(OS(=O)(=O)C=C3N)[C@H]2O[Si](C)(C)C(C)(C)C)nn1 | 1.1 µM | > 35 µM | 1.5 µM | > 7 µM | 13 µM | 8.6 |
| CNC(=O)c1cnnn1[C@@H]1O[C@H](CO[Si](C)(C)C(C)(C)C)[C@@]2(OS(=O)(=O)C=C2N)[C@H]1O[Si](C)(C)C(C)(C)C | 0.08 µM | > 7 µM | 0.16 µM | > 7 µM | 27 µM | 171 |
| CC(C)(C)[Si](C)(C)OC[C@H]1O[C@@H](n2nncc2C(N)=O)[C@H](O[Si](C)(C)C(C)(C)C)[C@]12OS(=O)(=O)C=C2N | 0.14 µM | > 7 µM | 0.52 µM | > 7 µM | 15 µM | 28.1 |
| CCCCc1cn([C@@H]2O[C@H](CO[Si](C)(C)C(C)(C)C)[C@@]3(OS(=O)(=O)C=C3N)[C@H]2O[Si](C)(C)C(C)(C)C)nn1 | 1.5 µM | > 7 µM | 2.6 µM | > 170 µM | 107 µM | 41 |
| CN(C)C(=O)c1cn([C@@H]2O[C@H](CO[Si](C)(C)C(C)(C)C)[C@@]3(OS(=O)(=O)C=C3N)[C@H]2O[Si](C)(C)C(C)(C)C)nn1 | 1.2 µM | > 7 µM | 0.42 µM | > 7 µM | 12 µM | 28.1 |
| CC(C)(C)[Si](C)(C)OC[C@H]1O[C@@H](n2cc(CCCCl)nn2)[C@H](O[Si](C)(C)C(C)(C)C)[C@]12OS(=O)(=O)C=C2N | 0.66 µM | > 33 µM | 0.58 µM | > 170 µM | 53 µM | 91.4 |
| COC(=O)c1cnnn1[C@@H]1O[C@H](CO[Si](C)(C)C(C)(C)C)[C@@]2(OS(=O)(=O)C=C2N)[C@H]1O[Si](C)(C)C(C)(C)C | 0.13 µM | > 40 µM | 0.9 µM | > 150 µM | 128 µM | 142 |
| COCc1cn([C@@H]2O[C@H](CO[Si](C)(C)C(C)(C)C)[C@@]3(OS(=O)(=O)C=C3N)[C@H]2O[Si](C)(C)C(C)(C)C)nn1 | 2.3 µM | > 70 µM | 27 µM | > 35 µM | 73 µM | 2.44 |
| COC(=O)c1cn([C@@H]2O[C@H](CO[Si](C)(C)C(C)(C)C)[C@@]3(OS(=O)(=O)C=C3N)[C@H]2O[Si](C)(C)C(C)(C)C)nn1 | 0.18 µM | > 40 µM | 0.6 µM | > 150 µM | ≥ 150 µM | >=249 |
| Cc1cn([C@@H]2O[C@H](CO[Si](C)(C)C(C)(C)C)[C@@]3(OS(=O)(=O)C=C3N)[C@H]2O[Si](C)(C)C(C)(C)C)nn1 | 1.4 µM | > 6.9 µM | 2.8 µM | > 35 µM | 23 µM | 8.4 |
| COCc1cnnn1[C@@H]1O[C@H](CO[Si](C)(C)C(C)(C)C)[C@@]2(OS(=O)(=O)C=C2N)[C@H]1O[Si](C)(C)C(C)(C)C | 0.9 µM | > 14 µM | 2.4 µM | > 7 µM | 28 µM | 11 |
| CCOC(OCC)c1cnnn1[C@@H]1O[C@H](CO[Si](C)(C)C(C)(C)C)[C@@]2(OS(=O)(=O)C=C2N)[C@H]1O[Si](C)(C)C(C)(C)C | > 150 µM | > 150 µM | > 40 µM | > 40 µM | > 150 µM | ><1 |
| Cc1cn([C@H]2C[C@H](N=[N+]=[N-])[C@@H](CO)O2)c(=O)[nH]c1=O [ZIDOVUDINE] |  |  |  |  | 6 µM | 3000 |
| CCOC(=O)c1nnn([C@@H]2O[C@H](CO[Si](C)(C)C(C)(C)C)[C@@]3(OS(=O)(=O)C=C3N)[C@H]2O[Si](C)(C)C(C)(C)C)c1C(=O)OCC | 1.6 µM | > 60 µM | 3.8 µM | > 30 µM | 55 µM | 14.5 |
